The values that follow come from publication PMC8369490 (ACS Infectious Diseases, 2021).

A word on the MIC: it is the lowest concentration found to suppress growth. Usually EC50 stands for the concentration at which the effect is half-maximal.

One data set relates to E. coli TOP10F′ cells. Put plainly: MIC in E. coli TOP10F′. The following applies: Escherichia coli, 10 h, read-out: toxicity E. coli MIC. Type of data set: cell-based. The method, boiled down:
(§1)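 Broth dilution in LB or MHB-II. Bacteria grown to mid-log at 37 °C in flasks, diluted to OD600 0.001 and added 1:1 to medium with 2-fold increasing test compound (0.5% DMSO final). Incubated at 37 °C in a plate reader with continuous linear shaking; OD600 every 15 min for 10 h. MIC is the lowest concentration with no growth detectable by OD600 at 10 h.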

Data set [1] deals with Rcs stress response (PrprA-mNG reporter) in E. coli TOP10F′ cells. The data set is described as follows: Rcs stress reporter assay. Type of data set: cell-based. The following applies: Escherichia coli, 3 h, read-out: stress reporter EC50 PrprA-mNG. The method in brief:
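TOP10F′ with pUA66-PrprA-mNG, at OD600 0.05 in M9, dispensed onto a 1:3 test-compound dilution series in 384-well plates. Positive control is an Hbp-secretion inhibitor at 200 μM; DMSO is the negative control. After 3 h nonshaken incubation, OD600 and mNG fluorescence (ex 488/em 535 nm) measured. EC50 derived from OD600-corrected fluorescence.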
Background: A reporter such as luciferase makes a cellular process visible.

The subject of data set [2] is heat-shock response (PgroES-mNG reporter) in E. coli TOP10F′ cells. Put plainly: Heat-shock stress reporter assay. Type of data set: cell-based. The following applies: Escherichia coli, 3 h, read-out: stress reporter EC50 PgroES-mNG. The method in brief:
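TOP10F′ carrying pEH3-empty and pUA66-PgroES-mNG, at OD600 0.05 in M9, added to 384-well plates with a 1:3 test-compound dilution series. Positive-control wells hold cells with pEH3-ssTorA-Hbp induced by 40 μM IPTG; DMSO controls included. After 3 h nonshaken incubation, OD600 and mNG fluorescence (ex 488/em 535 nm) read. EC50 from OD600-corrected fluorescence.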

Data set [3] relates to σ^E cell envelope stress response (PrpoE-mNG reporter) in E. coli TOP10F′ cells expressing Hbp. The data set is described as follows: σ^E stress reporter assay. Type of data set: cell-based. The following applies: Escherichia coli, 3 h, read-out: stress reporter EC50 PrpoE-mNG.
Another data set has as its system HEK293 cells. Put plainly: HEK293 cell toxicity. Type of data set: cell-based. The following applies: 48 h, dose-response up to 60 μM; dash = no toxicity. The method in brief: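 HEK293 cells kept in DMEM with 10% FBS at 37 °C, 5% CO2. Test compound dispensed as a 1:3 dilution series from DMSO stocks; DMSO as negative and tamoxifen as positive control. About 2000 cells per well incubated 48 h at 37 °C, 5% CO2, 90% humidity. Viability read with CellTiter-Glo reagent after 2 min shaking.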

Data set [4] relates to OMP levels in E. coli TOP10F′ cells. The data set is described as follows: Cell envelope protein analysis. The format is cell-based, Escherichia coli. The method in brief: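 TOP10F′ cells grown 3 h in LB in flasks with one concentration of test compound. Cells pelleted, sonicated on ice in 10 mM Tris-HCl, 3 mM EDTA, pH 8.0 with protease inhibitors. Envelopes pelleted at 200 000g for 1 h at 4 °C and solubilised overnight at 4 °C in TBS with 1% DDM. SDS-PAGE and immunoblots, loading corrected by OD600; 3 independent experiments.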

In another data set the test system is Bacillus subtilis 168. Put plainly: MIC against bacterial strains. The format is cell-based. The method, boiled down:
as §1

A further data set concerns Escherichia coli (K12). Put plainly: MIC against bacterial strains. Type of data set: cell-based. The following applies: 10 h. The method, boiled down:
as §1

In data set [5] the test system is BAM complex (BamABCDE) reconstituted in proteoliposomes. Put plainly: OmpT folding in vitro assay with BAM proteoliposomes. Type of data set: biochemical, Escherichia coli. The following applies: 100 μM compound, OmpT:SurA 1:42 versus 1:7. The method, boiled down: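 BAM proteoliposomes (His-tag-purified BamABCDE in DDM, reconstituted into E. coli polar lipids) with test compound and fluorogenic peptide in Tris/HCl, pH 6.5, preincubated 5 min at 30 °C. Mixed with a second subreaction of SurA plus guanidine-denatured OmpT at 1:7 or 1:42 OmpT:SurA. Fluorescence (ex 330/em 430 nm) read every 20 s for 80 min at 30 °C. Linear-phase slopes from three replicates, as % of DMSO.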
Sequence of BAM complex (BamABCDE) reconstituted in proteoliposomes (P77774 20-392): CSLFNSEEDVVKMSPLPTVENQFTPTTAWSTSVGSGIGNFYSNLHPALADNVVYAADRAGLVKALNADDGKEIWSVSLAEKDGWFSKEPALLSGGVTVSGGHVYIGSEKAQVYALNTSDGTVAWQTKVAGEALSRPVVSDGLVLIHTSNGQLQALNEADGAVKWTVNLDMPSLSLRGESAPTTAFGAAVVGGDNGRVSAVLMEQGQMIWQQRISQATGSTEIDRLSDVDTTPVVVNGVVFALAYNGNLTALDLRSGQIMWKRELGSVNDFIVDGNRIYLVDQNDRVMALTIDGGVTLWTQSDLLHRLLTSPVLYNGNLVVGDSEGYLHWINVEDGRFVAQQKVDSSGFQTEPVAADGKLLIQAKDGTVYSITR
Sequence of BAM complex (BamABCDE) reconstituted in proteoliposomes (P0A903 25-344, further chain): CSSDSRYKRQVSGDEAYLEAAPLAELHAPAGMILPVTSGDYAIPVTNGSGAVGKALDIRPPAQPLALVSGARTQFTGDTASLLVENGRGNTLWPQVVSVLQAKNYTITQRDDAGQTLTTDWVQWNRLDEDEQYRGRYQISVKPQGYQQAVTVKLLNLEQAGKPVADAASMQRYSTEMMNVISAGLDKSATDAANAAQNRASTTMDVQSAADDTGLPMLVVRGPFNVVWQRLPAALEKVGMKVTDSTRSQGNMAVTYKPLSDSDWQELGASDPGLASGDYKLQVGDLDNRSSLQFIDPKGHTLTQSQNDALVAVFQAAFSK
Sequence of BAM complex (BamABCDE) reconstituted in proteoliposomes (P0A937 20-113, further chain): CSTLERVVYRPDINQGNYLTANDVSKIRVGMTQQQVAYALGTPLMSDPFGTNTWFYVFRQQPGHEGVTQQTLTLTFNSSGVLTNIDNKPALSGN
Sequence of BAM complex (BamABCDE) reconstituted in proteoliposomes (P0AC02 20-245, further chain): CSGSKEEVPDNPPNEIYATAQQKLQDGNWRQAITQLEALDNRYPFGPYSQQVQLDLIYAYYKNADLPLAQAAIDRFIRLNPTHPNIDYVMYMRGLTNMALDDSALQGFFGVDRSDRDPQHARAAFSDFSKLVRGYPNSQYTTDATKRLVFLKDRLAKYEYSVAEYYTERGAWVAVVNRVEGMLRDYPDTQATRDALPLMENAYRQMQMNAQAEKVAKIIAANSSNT

A further data set has as its system Klebsiella pneumoniae. The data set is described as follows: MIC against bacterial strains. Type of data set: cell-based. Particulars: 10 h. The method, boiled down: as §1
The test system of another data set is E. coli MC4100 bamA101. The data set is described as follows: Growth inhibition of bamA101 knockdown strain versus wild-type. The format is cell-based, Escherichia coli. Particulars: E. coli MC4100 bamA101, MHB-II, 10 h. The method, boiled down: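 Wild-type MC4100 and bamA101 knockdown cells grown to mid-log at 37 °C, diluted to OD600 0.001 and mixed 1:1 with MHB-II containing 2-fold increasing test compound (0.5% DMSO final) in 96-well plates. Incubated at 37 °C with continuous linear shaking; OD600 read every 15 min. The 10 h OD600 is expressed as % growth versus DMSO-treated cells (100%).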

The test system of another data set is Pseudomonas aeruginosa. Put plainly: MIC against bacterial strains. The format is cell-based. The following applies: 10 h. The method, boiled down: as §1
The next data set concerns E. coli MC4100 cells. Put plainly: Potentiation of antibiotics. Type of data set: cell-based, Escherichia coli. Particulars: E. coli MC4100, LB, 10 h.
Another data set relates to Acinetobacter baumannii. The data set is described as follows: MIC against bacterial strains. Type of data set: cell-based. The following applies: 10 h. The method, boiled down:
as §1

In another data set the test system is Enterobacter cloacae. Put plainly: MIC against bacterial strains. Type of data set: cell-based. Particulars: 10 h. The method in brief:
as §1

The test system of another data set is Enterococcus faecium VRE. The data set is described as follows: MIC against bacterial strains. Type of data set: cell-based. The following applies: 10 h. The method, boiled down:
as §1

For data set [6], the system named is secretion of autotransporter Hbp in E. coli MC1601 degP::S210A. Put plainly: Hbp secretion analysis. Type of data set: cell-based, Escherichia coli. Particulars: Western blotting. The method in brief: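 MC1061 degP::S210A cells grown in M9 to mid-log, diluted to OD600 0.1, mixed 1:1 with M9 containing test compound or DMSO (0.5% final). Hbp induced from pEH3 with 40 μM IPTG at 37 °C with shaking. Cells spun 5000g for 5 min; supernatant TCA-precipitated overnight at 4 °C. Lysates and medium run on 11% SDS-PAGE, immunoblotted (Hbp passenger, Hbp β-barrel, DegP), loading OD600-corrected.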
Background: In western blotting, separated proteins are transferred to a membrane and probed.

The subject of data set [7] is E. coli MC4100 expressing FhuA ΔC/Δ4L. The data set is described as follows: Growth inhibition of E. coli expressing open channel FhuA ΔC/Δ4L. The format is cell-based, Escherichia coli. The following applies: E. coli MC4100, LB, 10 h.
The next data set has as its target OmpT protease (Escherichia coli, UniProt P09169). Put plainly: OmpT protease activity, compound added after OmpT folding was completed. The format is biochemical. Particulars: 100 μM, added 2 h after start of folding reaction. The method in brief:
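BAM proteoliposomes (2 μM) mixed with SurA (140 μM) and denatured OmpT (20 μM) subreactions in Tris/HCl, pH 6.5, and held 2 h at 30 °C to prefold OmpT. Then combined with a subreaction of test compound (200 μM) or DMSO plus fluorogenic peptide; concentrations are per subreaction. Cleavage read at ex 330/em 430 nm for 80 min at 30 °C. Slope-based activity relative to DMSO.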

In data set [8] the test system is Staphylococcus aureus MRSA. The data set is described as follows: MIC against bacterial strains. The format is cell-based. Particulars: 10 h. The method, boiled down:
as §1

Data set [9] deals with Escherichia coli (uropathogenic). The data set is described as follows: MIC against bacterial strains. The format is cell-based. Particulars: 10 h. The method in brief:
as §1

Setting [10] is: 0.25× MIC, cell envelopes, Western blotting.

Converted amounts (≈) assume the structure as drawn.

Sequence of OmpT protease (P09169 21-317): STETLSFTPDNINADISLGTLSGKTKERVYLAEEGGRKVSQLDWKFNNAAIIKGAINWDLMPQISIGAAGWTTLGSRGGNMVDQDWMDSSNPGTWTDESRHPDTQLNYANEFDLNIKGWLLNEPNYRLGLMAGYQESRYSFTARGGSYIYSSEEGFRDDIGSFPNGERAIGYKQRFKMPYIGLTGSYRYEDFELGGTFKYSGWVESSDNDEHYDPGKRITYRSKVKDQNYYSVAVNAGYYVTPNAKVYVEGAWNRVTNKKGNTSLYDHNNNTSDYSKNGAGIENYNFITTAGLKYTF

As for `CCOC(=O)C1=C(O)CCC(NC(=O)OC(C)(C)C)C1` (stereo not shown) [compound 1], the MIC in the data set on E. coli TOP10F′ cells is > 200 µM. For the same compound, the values for the EC50 in data set [1], in data set [2] and in [3] were 38 µM, > 60 µM and 1 µM, respectively.
Turning to `CC(=O)Nc1cc(-c2nc(O)c3c(n2)CCC(NC(=O)OC(C)(C)C)C3)ccn1` (stereo not shown) [compound 3], the MIC in the data set with E. coli TOP10F′ cells is 25 µM (≈ 9.99 µg/mL). The EC50 in data set [1] is 16 µM; in data set [2], > 60 µM; in data set [3], 7 µM. Moreover, the “toxicity HEK293 LD50” value in the data set with HEK293 cells was 20 µM.
Turning to `Nc1cc(-c2nc3c(c(NCc4ccccc4)n2)CC(N)CC3)ccn1` (stereo not shown) [compound 14, 2-(2-aminopyridin-4-yl)-N4-benzyl-5,6,7,8-tetrahydroquinazoline-4,6-diamine], the MIC in the data set on E. coli TOP10F′ cells is 100 µM (≈ 34.6 µg/mL); against Bacillus subtilis 168 (Bacillus subtilis 168, 10 h, highest concentration tested 200 μM), >200 µM; against Bacillus subtilis 168 (Bacillus subtilis, 168, 10 h), > 200 µM; with Escherichia coli (K12) it was 100 µM (≈ 34.6 µg/mL); with Klebsiella pneumoniae, > 200 µM; with Pseudomonas aeruginosa, 200 µM (≈ 69.3 µg/mL). Moreover, the MIC against Acinetobacter baumannii was 100 µM (≈ 34.6 µg/mL); in the data set on Enterobacter cloacae, > 200 µM; against Enterococcus faecium VRE, > 200 µM; in [8], > 200 µM; in data set [9] it was > 200 µM. The “levels of the major β-barrel OMPs OmpF, OmpC, and OmpA compared to DMSO” value in [4] (0.25× MIC (2: 12 μM, 14: 25 μM), cell envelopes, Western blotting) is given as “dropped considerably”. Further, the “level of BamA” value in data set [4] (setting [10]) is “severely reduced”. Besides, the “levels of lipoproteins BamB and LpoB” value in data set [4] (setting [10]) is recorded as “largely unaffected”. Besides, the “total levels of PhoE” value in data set [4] (PhoE expressed from pEH3, 0.25× MIC and 0.5× MIC, 3 h, seminative PAGE) was “reduced total levels of PhoE in a dose-dependent manner”. The figures for the EC50 in data set [1], in data set [2] and in data set [3] were 12 µM, > 60 µM and > 60 µM, respectively. For the same compound, in the data set with HEK293 cells, the “toxicity HEK293 LD50” value worked out at 60 µM. In addition, the “influence of 6-fold excess of SurA on the inhibiting effect of the compound” value in data set [5] was “did not influence”. In addition, the “antimicrobial effect (MIC) in bamA101 mutant versus wild-type” value in the data set on E. coli MC4100 bamA101 is on record as “enhanced antimicrobial effect”. Further, the “fold decrease of MIC of vancomycin in presence of compound” value in the data set on E. coli MC4100 cells (compound at 0.25× MIC (2: 12 μM, 14: 25 μM)) stood at 4 fold. In addition, in the data set with E. coli MC4100 cells (compound at 0.25× MIC), the “MICs of ampicillin and chloramphenicol in presence of compound” value is listed as “largely unaffected”. Further, the “Hbp processing in cells (pro-Hbp)” value in data set [6] (0.25× MIC, whole cell lysates) is given as “accumulation of pro-Hbp”. In [6] (2 and 14 at 0.25× MIC, spent medium), the “amount of secreted Hbp passenger in the spent medium” value is recorded as “decreased”. Moreover, the “effect of FhuA ΔC/Δ4L expression on MIC of the compound” value in [7] was “did not affect”. Also, the “effect on OmpT protease activity when added after OmpT was folded” value at OmpT protease is reported as “inhibiting effect”.
Take `CN[C@H](CC(C)C)C(=O)N[C@H]1C(=O)N[C@@H](CC(N)=O)C(=O)N[C@H]2C(=O)N[C@H]3C(=O)N[C@H](C(=O)N[C@H](C(=O)O)c4cc(O)cc(O)c4-c4cc3ccc4O)[C@H](O)c3ccc(c(Cl)c3)Oc3cc2cc(c3O[C@@H]2O[C@H](CO)[C@@H](O)[C@H](O)[C@H]2O[C@H]2C[C@](C)(N)[C@H](O)[C@H](C)O2)Oc2ccc(cc2Cl)[C@H]1O` [vancomycin, reference compound]: in data set [7], the “permeability upon FhuA ΔC/Δ4L expression” value is reported as “clearly increased”.
